Measured values pooled from the literature.
Compare with care: the assays were run in different laboratories.
Cell line: MV4-11
Effect on: cell growth or viability

The EC50 of COc1ccc(-c2c(-c3ccc(C#N)c(F)c3)nc(N3CCC(N)CC3)n(C)c2=O)cc1F is reported as 2.9 nM (resazurin; 96 h).
c1cc(Nc2nccc(NC3CCCCC3)n2)cc(-n2ccnc2)c1 gave an EC50 of 58 nM (ATP luminescence; 72 h).
The GI50 of Cn1cc(-c2cc(N3CCCCS3(=O)=O)ccc2Oc2ccc(F)cc2F)c2c(F)c[nH]c2c1=O is reported as 3.5 nM (CCK-8; 72 h).
The IC50 of COc1cc(-c2ncn(/C=C\C(=O)OC(C)C)n2)cc(C(F)(F)F)c1 is reported as 28 nM (72 h).
O=C(NC1CCC1)c1ccc2nc(-c3cccc(NS(=O)(=O)NCCN4CCCCC4)c3)cn2c1 gave an IC50 of 4200 nM (ATP luminescence; 72 h).
For CC(C)[C@H](N)C(=O)N1CCC[C@H]1B(O)O, the IC50 was 78 nM (ATP luminescence; 48 h).
For c1cc(Nc2nccc(NC3CCCCC3)n2)cc(-c2cnccn2)c1, the EC50 was 53 nM (ATP luminescence; 72 h).
N[C@H]1CC[C@H](N[C@@H]2C[C@H]2c2ccccc2)CC1 has an EC50 of 0.1 nM (resazurin; 96 h).
For CC[C@@H](C)[C@H](N)C(=O)N1Cc2ccccc2C1, the IC50 was 1150 nM (ATP luminescence; 24 h).
The EC50 of c1cc(Nc2nccc(NC3CCCCC3)n2)cc(-c2ncco2)c1 is reported as 511 nM (ATP luminescence; 72 h).
COc1cc(Nc2nccc(-c3cnn4nc(OC)ccc34)n2)cc(C(F)(F)F)c1 has an IC50 of 48 nM (ATP luminescence).
COc1cc2nccc(Oc3ccc(NC(=O)C4(C(=O)Nc5ccc(F)cc5)CC4)cc3)c2cc1OC gave an IC50 of 12 nM (trypan blue; 72 h).
C#CCN(C)Cc1ccccc1 gave an EC50 of > 2000 nM (resazurin; 96 h).
For CC(C)Nc1ccnc(Nc2ccc(-c3ccccc3)cc2)n1, the EC50 was 11900 nM (ATP luminescence; 72 h).
For Nc1ncc(-c2cnn(C3CCNCC3)c2)cc1-c1nnc(CC2CC2)o1, the IC50 was 157 nM (trypan blue; 72 h).
